Series [1] concerns Vero. The series can be described thus: Cytotoxicity against african green monkey Vero cells after 4 days by green fluorescent protein detection method. Type of series: cell-based. The note with it: Chlorocebus sabaeus, 96 h.
The target of series [2] is T1, Aromatase (Homo sapiens, UniProt P11511).
T1 sequence (P11511 whole entry): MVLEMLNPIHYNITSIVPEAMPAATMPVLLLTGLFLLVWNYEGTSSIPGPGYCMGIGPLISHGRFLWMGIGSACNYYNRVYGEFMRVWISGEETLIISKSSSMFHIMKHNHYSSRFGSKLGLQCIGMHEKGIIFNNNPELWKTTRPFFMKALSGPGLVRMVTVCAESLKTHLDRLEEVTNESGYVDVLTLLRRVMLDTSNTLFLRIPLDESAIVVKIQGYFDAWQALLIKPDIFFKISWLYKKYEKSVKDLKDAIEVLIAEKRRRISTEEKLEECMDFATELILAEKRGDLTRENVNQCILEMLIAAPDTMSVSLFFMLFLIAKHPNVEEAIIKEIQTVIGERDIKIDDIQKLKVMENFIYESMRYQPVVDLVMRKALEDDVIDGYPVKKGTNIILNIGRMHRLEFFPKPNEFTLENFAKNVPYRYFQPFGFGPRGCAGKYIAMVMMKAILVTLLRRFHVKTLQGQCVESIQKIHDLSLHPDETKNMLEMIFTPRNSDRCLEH
The series can be described thus: Inhibition of CYP19 (unknown origin) using O-benzyl fluorescein benzyl ester substrate preincubated for 10 mins by fluorimetric analysis relative to control. In a few lines: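 CYP19 was assayed with dibenzylfluorescein (DBF) as substrate. DBF is dealkylated by the enzyme and hydrolysed to fluorescein. Cofactor mix was 50 mM phosphate buffer pH 7.4 with an NADPH-generating system (NADP⁺, glucose-6-phosphate, MgCl₂, glucose-6-phosphate dehydrogenase). This mix was preincubated 10 min at 37 °C. Enzyme/substrate mixture (16 pmol/mL CYP19 stock, 0.2 mM DBF stock) and test sample were then added.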

A short description of series [3]: Selectivity index, ratio of IC50 for african green monkey Vero cells to IC50 for CYP19 (unknown origin). In a few lines:
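Selectivity index was calculated as the IC₅₀ in GFP-Vero cells (4-day fluorescence assay) divided by the IC₅₀ in the DBF-based CYP19 fluorescence assay.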

A short description of series [4]: Solubility of the compound in phosphate buffer at pH 7.4 medium. It counts as physicochemical.

Molecules are shown by their SMILES. In brackets after ≈: the same amount, converted by molar mass.

In general, IC50 refers to the point on the concentration scale where inhibition reaches its midpoint. Take `O=c1ccc2ccc(OCc3cn(-c4ccc(S(=O)(=O)NCCc5ccccc5)cc4)nn3)cc2o1`: the results for the IC50 in series [1] and in series [2] were more than 50 µg/mL and more than 12.5 µM, respectively.
On to `O=c1cc(OCc2cn(-c3ccc(S(=O)(=O)NCCc4ccccc4)cc3)nn2)c2ccccc2o1`, for which the “Ratio IC50” value in series [3] was more than 55.27. Further, the IC50 in series [1] is more than 50 µg/mL; in series [2], 1.8 µM.
The corresponding values for `COc1ccc(CCNS(=O)(=O)c2ccc(-n3cc(-c4ccccc4)nn3)cc2)cc1OC` are more than 23.4, more than 50 µg/mL and 4.6 µM.
Taken in the same sequence, the figures for `COc1ccc(CCNS(=O)(=O)c2ccc(-n3cc(COc4ccc([N+](=O)[O-])cc4)nn3)cc2)cc1OC` were more than 34.32, more than 50 µg/mL and 2.7 µM.
Take `O=S(=O)(NCCc1ccccc1)c1ccc(-n2cc(-c3ccccc3)nn2)cc1`: the IC50 in series [1] was more than 50 µg/mL; in series [2], more than 12.5 µM.
As to `O=S(=O)(NCCc1ccccc1)c1ccc(-n2cc(COc3ccccc3)nn2)cc1`, the “Ratio IC50” value in series [3] is recorded as more than 12.24. Moreover, the IC50 was more than 50 µg/mL in series [1] and 9.4 µM in series [2].
In the case of `O=S(=O)(NCCc1ccccc1)c1ccc(-n2cc(COc3cccc4ccccc34)nn2)cc1`, the “Ratio IC50” value in series [3] is more than 30.35. Further, the IC50 in series [1] is more than 50 µg/mL; in series [2] it was 3.4 µM.
Taken in the same sequence, the figures for `O=S(=O)(NCCc1ccccc1)c1ccc(-n2cc(COc3ccc4ccccc4c3)nn2)cc1` were more than 79.37, more than 50 µg/mL and 1.3 µM.
For `Cc1ccc(OCc2cn(-c3ccc(S(=O)(=O)NCCc4ccccc4)cc3)nn2)cc1`, the “Ratio IC50” value in series [3] was more than 13.93. Besides, the values for the IC50 in series [1] and in series [2] were more than 50 µg/mL and 8 µM, respectively.
On to `O=Cc1ccc(OCc2cn(-c3ccc(S(=O)(=O)NCCc4ccccc4)cc3)nn2)cc1`, for which the “Ratio IC50” value in series [3] was more than 13.68. Besides, the IC50 in series [1] was more than 50 µg/mL; in series [2] it was 7.9 µM.
As for `O=[N+]([O-])c1ccc(OCc2cn(-c3ccc(S(=O)(=O)NCCc4ccccc4)cc3)nn2)cc1`, the “Ratio IC50” value in series [3] is on record as more than 35.96. Also, the IC50 was more than 50 µg/mL in series [1] and 2.9 µM in series [2].
For `Cc1ccccc1OCc1cn(-c2ccc(S(=O)(=O)NCCc3ccccc3)cc2)nn1`, the “Ratio IC50” value in series [3] is more than 32.79. For the same molecule, the figures for the IC50 in series [1] and in series [2] were more than 50 µg/mL and 3.4 µM, respectively.
In the case of `CC(=O)c1ccccc1OCc1cn(-c2ccc(S(=O)(=O)N3CCc4ccccc4C3)cc2)nn1`, the IC50 in series [1] was more than 50 µg/mL; in series [2], more than 12.5 µM.
In turn, `O=c1cc(OCc2cn(-c3ccc(S(=O)(=O)N4CCc5ccccc5C4)cc3)nn2)c2ccccc2o1` gave an IC50 in series [2] of more than 12.5 µM.
As to `COc1cc2c(cc1OC)CN(S(=O)(=O)c1ccc(-n3cc(COc4ccccc4C)nn3)cc1)CC2`, the IC50 in series [1] was more than 50 µg/mL; in series [2], more than 12.5 µM.
Take `COc1cc2c(cc1OC)CN(S(=O)(=O)c1ccc(-n3cc(COc4ccccc4C(C)=O)nn3)cc1)CC2`: the IC50 in series [2] was more than 12.5 µM.
Consider `COC(=O)c1ccccc1OCc1cn(-c2ccc(S(=O)(=O)N3CCc4cc(OC)c(OC)cc4C3)cc2)nn1`, for which, in series [2], the IC50 is more than 12.5 µM.
Consider `COc1cc2c(cc1OC)CN(S(=O)(=O)c1ccc(-n3cc(COc4ccc([N+](=O)[O-])cc4)nn3)cc1)CC2`, for which the IC50 in series [1] is more than 50 µg/mL; in series [2], more than 12.5 µM.
The corresponding values for `COc1cc2c(cc1OC)CN(S(=O)(=O)c1ccc(-n3cc(COc4cc(C=O)ccc4OC)nn3)cc1)CC2` are more than 50 µg/mL and more than 12.5 µM.
As for `O=c1ccc2ccc(OCc3cn(-c4cccc(S(=O)(=O)N5CCc6ccccc6C5)c4)nn3)cc2o1`, the midpoint of inhibition in series [1], the IC50, lay at 91.5 µg/mL (≈ 178 µM). Further, in series [4], the solubility entry was “Insoluble”.
On to `O=c1cc(OCc2cn(-c3cccc(S(=O)(=O)N4CCc5ccccc5C4)c3)nn2)c2ccccc2o1`, for which the IC50 is more than 50 µg/mL in series [1] and more than 12.5 µM in series [2].
With `COc1cc2c(cc1OC)CN(S(=O)(=O)c1cccc(-n3cc(COc4ccc5ccc(=O)oc5c4)nn3)c1)CC2`, in series [3], the “Ratio IC50” value is on record as more than 435.09. The IC50 is more than 50 µg/mL in series [1] and 0.2 µM in series [2].
The corresponding values for `COc1cc2c(cc1OC)CN(S(=O)(=O)c1cccc(-n3cc(COc4cc(=O)oc5ccccc45)nn3)c1)CC2` are 48, 86.3 µg/mL (≈ 150 µM) and 1.8 µM.
Regarding `Cc1c2ccncc2c(C)c2c1[nH]c1ccccc12` [ELLIPTECINE], the IC50 in series [1] was determined as 1.94 µg/mL (≈ 7.88 µM).

Source of the values: ChEMBL document CHEMBL3588765, “Synthesis and molecular docking of 1,2,3-triazole-based sulfonamides as aromatase inhibitors” (Bioorg Med Chem, 2015).
